CHOP inhibitor – CHOP inhibition in unfolded protein response; CHO-K1 CHOP-promoter luciferase, tunicamycin-induced, 15-18 h; actives 3.8% (n = 220,000); inhibition, % at 10 µM;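 active means compounds that reduced the stress-induced luciferase reporter signal by more than about 70% of percent inhibition, limit read from the data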;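 further: 0% = tunicamycin plus vehicle and 100% = wells without tunicamycin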
Dynein transport – dynein cargo transport inhibition | 3617.4 mouse cells, GR-EGFP nuclear translocation imaging; test concentration mostly 20 µM; stimulated with dexamethasone, 1 µM; hits give low values | z-score, hits read low | actives 0.47% (n = 220,000);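 active means plate z-score of nuclear minus cytoplasmic receptor signal below a set negative limit, without overly bright fluorescence or cell loss, cut at about -3.5 in these data, passing the limit was not always enough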;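 further: z-score of nuclear minus cytoplasmic ring GR-EGFP intensity difference per well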
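Schedule: 48 h induction, then 1 h compound, then 30 min agonist, 37 °C. Buffer or medium: tetracycline-free induction medium containing charcoal-stripped FBS. Reagent: 1.0 µM final dexamethasone stimulus. Evaluation: nuclear versus cytoplasmic GR-EGFP signal, averaged per well. Signal: high-content fluorescence imaging after fixation.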
pCIP destab – compounds decreasing mouse p/CIP protein stability | F442A p/CIP-EGFP cells, EGFP fluorescence, 16 h | actives 0.01% (n = 290,000) | decrease of EGFP signal, % at 10 µM | AID 1984;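 active means EGFP signal decrease of at least 30% at 10 µM or well 3 SD below plate mean, unless failing retest; inactive means the rest, including hits failing retest or dose response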
UPR XBP1 act – activators of adaptive arm of unfolded protein response (XBP1). CHO-XBP1 luciferase reporter, IRE1-XBP1 UPR activation, luminescence; percent of tunicamycin response, DMSO as zero. activation, % at 20 µM. AID 463104. actives 0.33% (n = 330,000);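 active means versus positive control, 20 µM dose yields 30% or more activation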;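 further: 100% = tunicamycin at 10 µg/mL and 0% = DMSO only wells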
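incubation = overnight seeding at 37 °C, 6 h compound treatment at 37 °C | assay system = CHO-XBP1 cells stably carrying IRE1-XBP1-driven luciferase reporter | input = 1000 cells per well | detection = luciferase luminescence | dosing = single point, 20 µM final compound, 1% DMSO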
CHOP UPR activ – apoptotic UPR (CHOP) activation; CHO-CHOP luciferase reporter, luminescence; percent of tunicamycin response over DMSO baseline; activation, % at 10 µM; actives 0.34% (n = 330,000);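 active means at 10 µM dose, activation of 40% or more, normalized to positive control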;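 further: 100% = tunicamycin at 10 µg/mL and 0% = DMSO alone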
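Dosing – one dose, 10 µM in 0.5% DMSO · System – CHO-CHOP cells, stable luciferase reporter of PERK-eIF2a-CHOP signalling · Input – 500 cells/well · Control set – tunicamycin 10 µg/mL final as positive, DMSO-only wells as negative · Timing – 6 h compound treatment, 37 °C · Measure – % activation vs tunicamycin · Technique – luminescence read with Steady-Glo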
B2AR ag – human beta-2 adrenergic receptor agonism by FAP | P07550 | response, % (test concentration not listed) | actives 0.43% (n = 340,000) | Am2.2-beta2AR cells, FAP receptor internalization, flow cytometry | AID 504454;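 active means response above a set limit, near 3 SD of response in nonfluorescent compounds, cut at about 42% in these data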
Target sequence (P07550 whole entry, looked up): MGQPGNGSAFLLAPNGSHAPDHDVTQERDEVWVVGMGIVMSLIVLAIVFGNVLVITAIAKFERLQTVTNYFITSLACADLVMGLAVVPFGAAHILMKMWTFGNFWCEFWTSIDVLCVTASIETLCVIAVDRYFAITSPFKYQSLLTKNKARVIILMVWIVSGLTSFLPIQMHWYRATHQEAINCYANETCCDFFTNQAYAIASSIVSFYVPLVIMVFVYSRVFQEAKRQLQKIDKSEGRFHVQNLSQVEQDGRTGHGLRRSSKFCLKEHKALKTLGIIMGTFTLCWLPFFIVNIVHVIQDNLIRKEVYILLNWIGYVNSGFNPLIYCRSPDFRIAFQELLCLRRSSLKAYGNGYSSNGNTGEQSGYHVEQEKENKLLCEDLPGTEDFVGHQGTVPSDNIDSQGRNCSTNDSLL
Numbers without * were called inactive; · = not tested or not shown. Many of the other results were omitted from the sample, so hits are more common in it than they were.

SMILES | CHOP inhibitor | Dynein transport | pCIP destab | UPR XBP1 act | CHOP UPR activ | B2AR ag
Cc1ccc(S(=O)(=O)c2c(N)n(Cc3ccco3)c3nc4ccccc4nc23)cc1 | 74* | 0.31 | -51 | 1 | 1 | 0
O=C1NN(c2cccc(Br)c2)C(=O)/C1=C/c1ccc(-c2cc([N+](=O)[O-])ccc2O)o1 | 104* | -0.66 | 4 | -2 | 0 | ·
CC(=O)c1c(C)[nH]c(C(=O)OCc2nnc(-c3ccc([N+](=O)[O-])cc3)o2)c1C | · | · | · | -1 | 0 | 1
CCOC(=O)c1sc2ccccc2c1OC(=O)c1ccccc1 | 81* | -0.65 | -6 | 0 | 0 | 5
CC(C)Oc1cc2oc(=O)c3c(c2cc1Cl)CCC3 | 82* | -0.028 | -2 | -1 | -1 | -8
Cc1cc(C(=O)COC(=O)CNC(=O)c2ccccc2)c(C)n1CC1CCCO1 (stereo unspecified) | 90* | 0.21 | 12 | -6 | -7 | -1
O=C(Nc1ccc(Cl)c(Cl)c1)Nc1nccs1 | 79* | -0.48 | -8 | 3 | 2 | 17
Cc1cc(NC(=O)COC(=O)c2oc3c(Cl)cccc3c2C)no1 | 74* | -0.26 | -9 | -1 | 2 | 17
COc1ccc(NC(=O)Cn2nnc(C(=O)NCc3ccc(C)cc3)c2N)cc1OC | · | · | 7 | -2 | 0 | 1
COc1cccc(CNc2ncc(Br)cc2Br)c1O | 81* | 0.22 | 15 | 5 | 5 | -13
O=C(C=Cc1ccccn1)c1ccccc1O | · | · | · | · | · | 49*
CC(=O)Nc1ccc2c(COC(=O)[C@H](C)N3C(=O)C4CCCCC4C3=O)cc(=O)oc2c1 (stereo partly specified) | -1 | 0.6 | -6 | -1 | 1 | 5
CCOc1cc(CN2CCCC(N3CCN(c4ccc(F)cc4)CC3)C2)ccc1OC (stereo unspecified) | · | · | -2 | -3 | 0 | 7
CCOC(=O)c1ccc(NC(=O)CCc2nc(-c3ccc(Cl)cc3)no2)cc1 | 73* | -0.42 | 0 | 1 | -3 | -6
OCC1NC[C@@H](O)C(O)[C@@H]1O (stereo partly specified) | 16 | · | · | · | · | ·
O=C(CN1/C(=C(/O)c2ccccc2)C(=O)c2ccccc2S1(=O)=O)c1ccccc1 | 96* | 2.1 | -12 | 1 | -1 | -3
CC(C)CC(=O)NC(NCC1CCCO1)C(Cl)(Cl)Cl (stereo unspecified) | -20 | -0.42 | -9 | -1 | -2 | 1
O=C(COc1ccccc1Cl)Nc1ccc(S(=O)(=O)N2CCOCC2)cc1 | · | · | 5 | 0 | -1 | 3
CN(CC(=O)Nc1ccccc1Br)C(=O)CCC1CCCC1 | · | · | -12 | 2 | 1 | -8
O=[N+]([O-])c1cccnc1N1CCC(c2cc(-c3ccc(Cl)cc3)n[nH]2)CC1 | 100* | 0.079 | -4 | 0 | 2 | 14
Oc1ccc2ccccc2c1/C=N/c1nc2c(s1)CCCC2 | -12 | -0.37 | -6 | 2 | -4 | 3
Clc1cccc(C2CCN(Cc3nc(CC4CC4)no3)C2)c1 (stereo unspecified) | 13 | 1.8 | -7 | 3 | 0 | -1
CCC(=O)c1ccc(OCC(=O)NC2(C#N)CCCCC2)cc1 | -6 | 0.52 | 11 | -5 | 0 | 10
Cc1ccc(CNC(=O)C2(NC(=O)Nc3ccc(C)cc3)CCCCC2)cc1 | 79* | -0.43 | -22 | -1 | 1 | 4
COc1ccc(NC(=O)C2CC(c3ccccc3Cl)=NO2)cc1 (stereo unspecified) | · | · | 3 | -5 | 3 | -5
SMILES | CHOP inhibitor | Dynein transport | pCIP destab | UPR XBP1 act | CHOP UPR activ | B2AR ag
CCCCN1C(=O)c2ccc(C(=O)Nc3cccc(C)c3C)cc2C1=O | 76* | -1.3 | -7 | 1 | 2 | 2
Cc1cc(C(=O)Nc2ccc(Cl)c(S(=O)(=O)N3CCOCC3)c2)c2ccccc2n1 | · | · | · | -2 | -1 | -15
Cc1cc2cc(CNC(=O)c3ccco3)ccc2n1C | 10 | -0.36 | -4 | -1 | 2 | -4
CCC1Oc2ccccc2N(CC(=O)NC2CCCCC2C)C1=O (stereo unspecified) | · | · | -16 | -6 | -2 | 5
Cc1ccc2cc(CN(Cc3nnnn3C3CCCCC3)CC3CCCO3)c(=O)[nH]c2c1 (stereo unspecified) | 11 | -1.3 | 3 | -1 | 3 | -15
O=C(COc1ccc2ccccc2c1)Nc1nnc(-c2ccco2)s1 | 72* | -0.12 | -11 | 0 | 2 | ·
O=C1NC(=Nc2ccccc2)/C(=C/c2ccco2)S1 | 20 | 0.55 | -2 | -3 | 1 | -12
CC(C)(C)N1C(=O)c2ccccc2NC(=O)N1Cc1ccccc1 | -10 | -0.36 | 0 | 0 | 0 | -3
COc1cc(/C=C/C(=O)N(C)CC(=O)Nc2ccccc2SC)cc(OC)c1OC | · | · | · | 2 | 0 | 4
C=CCc1ccccc1OCC(O)CN1CCN(c2ccccc2F)CC1 (stereo unspecified) | 78* | -0.3 | 4 | -1 | -4 | -14
O=C(CN(c1ccccc1)S(=O)(=O)c1ccccc1[N+](=O)[O-])NN=C1CCCCCCC1 | 12 | 2.6 | 0 | 0 | 1 | 0
COc1ccc(CCNC(=O)c2cc(S(=O)(=O)N3CCCCCC3)ccc2OC)cc1OC | · | · | · | -3 | 1 | 10
Cc1ccc(C)c(N2CCN(CC3CC=CCC3)CC2)c1 (stereo unspecified) | 72* | 0.65 | -16 | 0 | 0 | 2
COc1ccc(N=C2NC(=O)/C(=C/C=C/c3ccccc3)S2)cc1 | 77* | -0.38 | -5 | 0 | -1 | 19
CCOc1ccc(S(=O)(=O)N(C)c2ccc(OCC(=O)Nc3nc4ccccc4s3)cc2)cc1 | 81* | -0.053 | -8 | -3 | 5 | 3
CC(=O)c1cccc(NC(=O)CN2CCN(S(=O)(=O)/C=C/c3ccccc3)CC2)c1 | · | · | · | -5 | 2 | -3
Cc1ccc2c(C(=O)CN3CCSCC3)c(C)[nH]c2c1 | 48 | 0.64 | -8 | -4 | 2 | -1
CCOc1ncccc1C(=O)OCC(=O)N(CC(C)C)C1CCS(=O)(=O)C1 (stereo unspecified) | -24 | -0.13 | 4 | 3 | -2 | -1
CCCCOc1ccc(N(CC(=O)NC2CCCCC2)C(=O)c2snc(C(N)=O)c2N)cc1 | · | · | -14 | -4 | 1 | -4
Cc1cc2nc(C)n(CCCNC(=O)Nc3cccc4ccccc34)c2cc1C | 75* | -0.65 | -12 | -1 | 4 | -2
CC1C/C(=N/NC(=O)c2ccc(CSc3nc4ccccc4[nH]3)cc2)CC(C)(C)C1 (stereo unspecified) | 75* | -0.48 | 4 | -2 | 2 | -3

Source: PubChem
